# From ChEMBL document CHEMBL2311434, “Search for new tools to combat Gram-negative resistant bacteria among amine derivatives of 5-arylidenehydantoin” (2013)
# Activity calls are given as the source filed them. The calls are words filed in the database; no cut-off is given here. Peptide text beside a SMILES is read from it. * marks the point of attachment. βNA = c1ccc2cc(N*)ccc2c1
# Key:
# Klebsiella aerogenes [1] = test: Antibacterial activity against wild type Enterobacter aerogenes ATCC 13048 assessed as growth inhibition after 18 hrs by CLSI broth dilution method; format: functional; details: ATCC 13048, 18 h
# Summary of the method: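 Broth dilution per CLSI in Mueller-Hinton broth, about 10^6 cells per 1 mL, read after 18 h at 37 °C. The compound alone, with no antibiotic, against reference strain ATCC 13048. MIC is the mean of three independent determinations.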
# Klebsiella aerogenes [2] = test: Chemosensitization of Enterobacter aerogenes CM-64 overexpressing AcrAB-TolC assessed as decrease in nalidixic acid MIC at 63 uM relative to control; format: functional
# Summary of the method: (§1)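 About 10^6 cells were put into 1 mL Mueller-Hinton broth with twofold serial dilutions of the antibiotic (CLSI). A fixed sub-inhibitory compound concentration was added, set without antibiotic, usually ≤1/4 MIC. Controls ran without inhibitor. Plates were read after 18 h at 37 °C. MICs are the means of three independent determinations. Activity gain = MIC without compound / MIC with compound.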
# Klebsiella aerogenes [3] = test: Chemosensitization of Enterobacter aerogenes CM-64 overexpressing AcrAB-TolC assessed as decrease in sparfloxacin MIC at 63 uM relative to control; format: functional; summary of the method: as §1
# Klebsiella aerogenes [4] = test: Antibacterial activity against Enterobacter aerogenes CM-64 overexpressing AcrAB-TolC assessed as growth inhibition after 18 hrs by CLSI broth dilution method; format: functional; details: CM-64, 18 h
# Summary of the method: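 Intrinsic MIC of each compound with no antibiotic added. About 10^6 cells were inoculated into 1 mL Mueller-Hinton broth with twofold serial dilutions, following CLSI guidelines. Plates were read after 18 h at 37 °C, in triplicate. MIC is the mean of three independent determinations.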
# Klebsiella aerogenes [5] = test: Chemosensitization of Enterobacter aerogenes CM-64 overexpressing AcrAB-TolC assessed as decrease in chloramphenicol MIC at 63 uM relative to control; format: functional; summary of the method: as §1
# Klebsiella aerogenes [6] = test: Chemosensitization of wild type Enterobacter aerogenes ATCC 13048 assessed as decrease in sparfloxacin MIC at 63 uM relative to control; format: functional, organism-based; summary of the method: as §1
# Klebsiella aerogenes [7] = test: Chemosensitization of Enterobacter aerogenes CM-64 overexpressing AcrAB-TolC assessed as decrease in nalidixic acid MIC at 100 uM relative to control; format: functional, organism-based; summary of the method: as §1
# Klebsiella aerogenes [8] = test: Chemosensitization of wild type Enterobacter aerogenes ATCC 13048 assessed as decrease in nalidixic acid MIC at 100 uM relative to control; format: functional; summary of the method: as §1
# Klebsiella aerogenes [9] = test: Chemosensitization of Enterobacter aerogenes CM-64 overexpressing AcrAB-TolC assessed as decrease in sparfloxacin MIC at 100 uM relative to control; format: functional, organism-based; summary of the method: as §1
# Klebsiella aerogenes [10] = test: Chemosensitization of wild type Enterobacter aerogenes ATCC 13048 assessed as decrease in nalidixic acid MIC at 63 uM relative to control; format: functional
# Summary of the method: (§2)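 Antibiotic MIC by CLSI broth dilution: about 10^6 cells in 1 mL Mueller-Hinton broth with twofold antibiotic dilutions, 18 h at 37 °C, in triplicate. Compound held at a fixed sub-inhibitory level (≤MIC/4) set without antibiotic. Controls ran without inhibitor and without antibiotic. PAβN 50 µM served as reference. Activity gain = MIC without compound / MIC with compound. MICs are the mean of three determinations.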
# Klebsiella aerogenes [11] = test: Chemosensitization of Enterobacter aerogenes CM-64 overexpressing AcrAB-TolC assessed as decrease in chloramphenicol MIC at 200 uM relative to control; format: functional; summary of the method: as §1
# Klebsiella aerogenes [12] = test: Chemosensitization of Enterobacter aerogenes CM-64 overexpressing AcrAB-TolC assessed as decrease in nalidixic acid MIC at 200 uM relative to control; format: functional; summary of the method: as §1
# Klebsiella aerogenes [13] = test: Chemosensitization of Enterobacter aerogenes CM-64 overexpressing AcrAB-TolC assessed as decrease in sparfloxacin MIC at 200 uM relative to control; format: functional; summary of the method: as §1
# Klebsiella aerogenes [14] = test: Chemosensitization of wild type Enterobacter aerogenes ATCC 13048 assessed as decrease in nalidixic acid MIC at 200 uM relative to control; format: functional; summary of the method: as §1
# Klebsiella aerogenes [15] = test: Chemosensitization of Enterobacter aerogenes CM-64 overexpressing AcrAB-TolC assessed as decrease in nalidixic acid MIC at 100 uM relative to control
# Klebsiella aerogenes [16] = test: Chemosensitization of wild type Enterobacter aerogenes ATCC 13048 assessed as decrease in […] at 50 uM relative to control; format: functional, organism-based
# Klebsiella aerogenes [17] = test: Chemosensitization of wild type Enterobacter aerogenes ATCC 13048 assessed as decrease in chloramphenicol MIC at 63 uM relative to control; format: functional, organism-based; summary of the method: as §2
# Klebsiella aerogenes [18] = test: Chemosensitization of wild type Enterobacter aerogenes ATCC 13048 assessed as decrease in chloramphenicol MIC at 200 uM relative to control; format: functional, organism-based; summary of the method: as §2
Compound,MIC (Klebsiella aerogenes [1]),fold change (FC) (Klebsiella aerogenes [3]),MIC (Klebsiella aerogenes [4]),also measured
CC(C)NCC(O)CN1C(=O)N/C(=C\c2ccc(Cl)cc2)C1=O (centres undefined),250 µM,4,250 µM,Activity (Klebsiella aerogenes [2]): Active; fold change (FC) (Klebsiella aerogenes [5]): 4; Activity (Klebsiella aerogenes [6]): Active
C[C@@H]1CN(c2c(F)c(N)c3c(=O)c(C(=O)O)cn(C4CC4)c3c2F)C[C@H](C)N1 [SPARFLOXACIN],0.06 µM,,1 µM,
COc1ccc(/C=C2\NC(=O)N(CC(O)CN3CCN(c4ccccc4)CC3)C2=O)cc1OC (centres undefined),500 µM,,500 µM,Activity (Klebsiella aerogenes [7]): Active; fold change (FC) (Klebsiella aerogenes [8]): 2; Activity (Klebsiella aerogenes [9]): inactive
O=C(CN1C(=O)N/C(=C\c2ccc(Br)cc2)C1=O)N1CCN(CCO)CC1,> 1250 µM,,> 1250 µM,fold change (FC) (Klebsiella aerogenes [2]): 4
COc1ccc(/C=C2\NC(=O)N(CC(O)CN3CCN(C(C)=O)CC3)C2=O)cc1 (centres undefined),> 2000 µM,,> 2000 µM,Activity (Klebsiella aerogenes [2]): Active; Activity (Klebsiella aerogenes [3]): inactive
COc1ccc(/C=C2\NC(=O)N(CC(O)CNC(C)C)C2=O)c(OC)c1 (centres undefined),250 µM,4,250 µM,fold change (FC) (Klebsiella aerogenes [10]): 2; fold change (FC) (Klebsiella aerogenes [2]): 4; fold change (FC) (Klebsiella aerogenes [5]): 4; Activity (Klebsiella aerogenes [6]): Active
COc1ccc(/C=C2\NC(=O)N(CC(O)CN3CCN(c4ccccc4OC)CC3)C2=O)cc1OC (centres undefined),1000 µM,,1000 µM,fold change (FC) (Klebsiella aerogenes [11]): 2; Activity (Klebsiella aerogenes [12]): Active; Activity (Klebsiella aerogenes [13]): inactive
O=C1N/C(=C\c2ccc(Cl)cc2)C(=O)N1CC(O)CN1CCN(CCO)CC1 (centres undefined),250 µM,,250 µM,fold change (FC) (Klebsiella aerogenes [2]): 4; Activity (Klebsiella aerogenes [3]): inactive; Activity (Klebsiella aerogenes [6]): Active
COc1ccc(/C=C2\NC(=O)N(CC(O)CN3CCCCC3)C2=O)cc1 (centres undefined),> 2000 µM,,> 2000 µM,
CCN(CC)c1ccc(/C=C2\NC(=O)N(CC(O)CN3CCN(CCO)CC3)C2=O)cc1 (centres undefined),125 µM,4,250 µM,fold change (FC) (Klebsiella aerogenes [10]): 2; fold change (FC) (Klebsiella aerogenes [2]): 4; fold change (FC) (Klebsiella aerogenes [5]): 4
COc1ccccc1N1CCN(CC(O)CN2C(=O)N/C(=C\c3ccc(Cl)cc3)C2=O)CC1 (centres undefined),500 µM,,1000 µM,fold change (FC) (Klebsiella aerogenes [14]): 2; fold change (FC) (Klebsiella aerogenes [15]): 4; Activity (Klebsiella aerogenes [13]): inactive
O=C(CN1C(=O)N/C(=C\c2ccccc2)C1=O)N1CCN(CCO)CC1,125 µM,2,250 µM,fold change (FC) (Klebsiella aerogenes [2]): 4; fold change (FC) (Klebsiella aerogenes [5]): 2
N=C(N)NCCC[C@H](NC(=O)[C@@H](N)Cc1ccccc1)C(=O)Nc1ccc2ccccc2c1 [PABETAN] (H-Phe-Arg-βNA),5000 µM,,5000 µM,Activity (Klebsiella aerogenes [16]): Active
COc1ccc(/C=C2\NC(=O)N(CC(O)CN3CCOCC3)C2=O)cc1 (centres undefined),> 2000 µM,,> 2000 µM,Activity (Klebsiella aerogenes [3]): inactive
COc1ccc(/C=C2\NC(=O)N(CC(O)CN3CCNCC3)C2=O)cc1.Cl.Cl (centres undefined),> 2000 µM,2,> 2000 µM,
CCn1cc(C(=O)O)c(=O)c2ccc(C)nc21 [NALIDIXIC ACID],8 µM,,128 µM,
COc1ccccc1N1CCN(CC(O)CN2C(=O)N/C(=C\c3ccccc3)C2=O)CC1 (centres undefined),500 µM,,1000 µM,fold change (FC) (Klebsiella aerogenes [14]): 2; Activity (Klebsiella aerogenes [12]): Active; Activity (Klebsiella aerogenes [13]): inactive
CC(C)NCC(O)CN1C(=O)N/C(=C\c2ccc(Br)cc2)C1=O (centres undefined),> 1250 µM,,> 1250 µM,
COc1ccc(/C=C2\NC(=O)N(CC(O)CN3CCN(CCO)CC3)C2=O)c(OC)c1 (centres undefined),125 µM,2,250 µM,fold change (FC) (Klebsiella aerogenes [2]): 4; fold change (FC) (Klebsiella aerogenes [5]): 4
COc1ccc(/C=C2\NC(=O)N(CC(O)CNCCCN3CCN(C)CC3)C2=O)cc1.Cl (centres undefined),> 2000 µM,,> 2000 µM,fold change (FC) (Klebsiella aerogenes [10]): 2; Activity (Klebsiella aerogenes [3]): inactive; Activity (Klebsiella aerogenes [17]): Active; Activity (Klebsiella aerogenes [6]): Active
COc1ccc(/C=C2\NC(=O)N(CC(O)CN3CCN(C)CC3)C2=O)cc1.Cl (centres undefined),> 2000 µM,2,> 2000 µM,
CCOc1ccccc1N1CCN(CC(O)CN2C(=O)N/C(=C\c3ccc(Cl)cc3)C2=O)CC1 (centres undefined),500 µM,,1000 µM,fold change (FC) (Klebsiella aerogenes [15]): 4; fold change (FC) (Klebsiella aerogenes [13]): 2; Activity (Klebsiella aerogenes [18]): Active
O=C(N[C@H](CO)[C@H](O)c1ccc([N+](=O)[O-])cc1)C(Cl)Cl [CHLORAMPHENICOL],4 µM,,256 µM,
